# Source: ChEMBL document CHEMBL1144326, “Exploring the active site of phenylethanolamine N-methyltransferase with 3-hydroxyethyl- and 3-hydroxypropyl-7-substituted-1,2,3,4-tetrahydroisoquinolines” (Bioorg Med Chem Lett, 2005)
# Biological target: T1, Adrenergic receptor alpha-2 (Rattus norvegicus, UniProt P22086+P19328+P22909)
# T1 sequence (P22086 whole entry): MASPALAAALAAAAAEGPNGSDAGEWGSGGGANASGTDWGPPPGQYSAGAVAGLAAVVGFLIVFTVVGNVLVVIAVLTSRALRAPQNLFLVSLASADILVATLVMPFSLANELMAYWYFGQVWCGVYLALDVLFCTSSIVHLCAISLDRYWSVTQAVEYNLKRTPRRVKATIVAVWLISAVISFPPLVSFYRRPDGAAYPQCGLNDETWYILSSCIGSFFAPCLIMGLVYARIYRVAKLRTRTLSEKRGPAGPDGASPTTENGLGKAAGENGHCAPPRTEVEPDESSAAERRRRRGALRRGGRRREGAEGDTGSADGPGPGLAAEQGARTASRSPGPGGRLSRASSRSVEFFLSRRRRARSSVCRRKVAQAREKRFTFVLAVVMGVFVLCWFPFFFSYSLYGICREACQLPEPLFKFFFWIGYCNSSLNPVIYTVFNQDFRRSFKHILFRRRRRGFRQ
# T1 sequence (P19328 whole entry): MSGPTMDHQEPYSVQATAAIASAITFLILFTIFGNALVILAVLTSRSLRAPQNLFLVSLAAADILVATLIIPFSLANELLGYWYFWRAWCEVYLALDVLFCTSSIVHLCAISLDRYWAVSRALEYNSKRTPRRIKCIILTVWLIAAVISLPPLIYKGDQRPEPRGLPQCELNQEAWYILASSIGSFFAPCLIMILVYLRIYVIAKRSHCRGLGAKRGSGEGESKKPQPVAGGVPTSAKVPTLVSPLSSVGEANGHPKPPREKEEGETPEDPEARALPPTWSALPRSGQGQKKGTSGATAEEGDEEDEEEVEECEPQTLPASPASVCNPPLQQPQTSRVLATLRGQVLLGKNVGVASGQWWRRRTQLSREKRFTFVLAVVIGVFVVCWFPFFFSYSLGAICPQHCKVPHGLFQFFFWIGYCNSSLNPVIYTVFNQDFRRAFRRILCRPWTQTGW
# T1 sequence (P22909 whole entry): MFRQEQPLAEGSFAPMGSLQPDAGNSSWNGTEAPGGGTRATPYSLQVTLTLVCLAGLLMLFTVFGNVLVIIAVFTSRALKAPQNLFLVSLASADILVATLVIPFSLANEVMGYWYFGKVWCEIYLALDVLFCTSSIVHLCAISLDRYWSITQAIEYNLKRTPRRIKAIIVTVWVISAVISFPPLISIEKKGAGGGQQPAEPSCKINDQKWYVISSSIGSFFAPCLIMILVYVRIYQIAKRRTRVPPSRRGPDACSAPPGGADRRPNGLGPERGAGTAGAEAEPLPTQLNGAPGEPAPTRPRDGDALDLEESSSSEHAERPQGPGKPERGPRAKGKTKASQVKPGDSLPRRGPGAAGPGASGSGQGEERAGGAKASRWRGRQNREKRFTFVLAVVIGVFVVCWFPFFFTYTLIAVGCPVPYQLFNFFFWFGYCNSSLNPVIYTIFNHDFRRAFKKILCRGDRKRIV
# Experiment: Binding affinity against alpha 2 adrenergic receptor in rat cortex using [3H]clonidine as radioligand
# Assay type: tissue-based
row,Compound,Ki [µM]
1,OCCCC1Cc2ccc(Br)cc2CN1 (centres undefined),4.8
2,O=[N+]([O-])c1ccc2c(c1)CNC(CCO)C2 (centres undefined),46
3,OCC1Cc2ccc(Br)cc2CN1 (centres undefined),1
4,O=[N+]([O-])c1ccc2c(c1)CNC(CCCO)C2 (centres undefined),59
5,OCCC1Cc2ccc(Br)cc2CN1 (centres undefined),1.3

# Biological target: T2, Alpha-2A adrenergic receptor (Homo sapiens, UniProt P08913)
# T2 sequence (P08913 whole entry): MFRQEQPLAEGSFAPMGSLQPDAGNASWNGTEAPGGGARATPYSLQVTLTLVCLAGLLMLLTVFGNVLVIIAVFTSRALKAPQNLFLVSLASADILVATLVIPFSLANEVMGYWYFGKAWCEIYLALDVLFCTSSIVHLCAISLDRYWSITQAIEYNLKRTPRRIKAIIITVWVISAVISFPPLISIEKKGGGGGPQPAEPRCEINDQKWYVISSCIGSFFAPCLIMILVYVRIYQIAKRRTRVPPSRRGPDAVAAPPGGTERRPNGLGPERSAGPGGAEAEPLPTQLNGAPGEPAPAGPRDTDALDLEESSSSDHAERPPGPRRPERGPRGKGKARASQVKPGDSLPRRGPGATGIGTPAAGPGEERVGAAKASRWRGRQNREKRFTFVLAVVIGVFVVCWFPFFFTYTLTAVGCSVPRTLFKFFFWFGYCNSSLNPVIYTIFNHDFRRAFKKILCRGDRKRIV
# Experiment: Binding affinity against human alpha 2A adrenergic receptor in CHO cells using [3H]RX-821002 as radioligand
# Assay type: cell-based
# Summary of the method: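 Membranes from CHO cells stably transfected with human α2A-adrenoceptor; [³H]RX821002 at 0.2 nM as radioligand; nonspecific binding defined with (−)-norepinephrine; displacement of radioligand measured.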
row,Compound,pKi
1,O=[N+]([O-])c1ccc2c(c1)CNCC2,3.2
2,NS(=O)(=O)c1ccc2c(c1)CNCC2,3.4
3,O=[N+]([O-])c1ccc2c(c1)CNC(CF)C2 (centres undefined),3.2
4,FC(F)(F)C1Cc2ccc(Br)cc2CN1 (centres undefined),4.35
5,O=[N+]([O-])c1ccc2c(c1)CNC(CO)C2 (centres undefined),3.9
6,O=[N+]([O-])c1ccc2c(c1)CNC(C(F)F)C2 (centres undefined),3.6
7,O=[N+]([O-])c1ccc2c(c1)CNC(C(F)(F)F)C2 (centres undefined),3.4
8,Clc1ccc2c(c1Cl)CNCC2,6.52
9,CC1Cc2ccc([N+](=O)[O-])cc2CN1 (centres undefined),4.84
